In ChEMBL document CHEMBL4732237, “Discovery of 4-alkoxy-2-aryl-6,7-dimethoxyquinolines as a new class of topoisomerase I inhibitors endowed with potent in vitro anticancer activity” (2021):

How the values were obtained:
Format in all cases: functional
Settings in all cases: read-out: GI
MDA-MB-435 = experiment: Growth inhibition of human MDA-MB-435 cells at 10 uM incubated for 48 hrs by sulforhodamine B assay relative to control
Method in brief: (§1)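 NCI-60 single-dose screen. Cells were grown in RPMI 1640 with 5% FBS and 2 mM L-glutamine and plated 24 h before drug addition. Compound was added at one concentration in DMSO-derived medium and incubated for 48 h at 37 °C in 5% CO2. Read-out was SRB protein stain at 515 nm. Result is percent growth versus the no-drug control and the time-zero cell count; values below 0 indicate lethality.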

SF-268 = experiment: Growth inhibition of human SF-268 cells at 10 uM incubated for 48 hrs by sulforhodamine B assay relative to control
Method in brief: (§2)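 NCI one-dose screen. Cells grown in RPMI 1640 with 5% FBS and 2 mM L-glutamine, plated and incubated 24 h at 37 °C, 5% CO2. DMSO-dissolved drug added, then 48 h further incubation. Adherent cells fixed with cold TCA, suspension cells fixed after settling. Stained with 0.4% SRB, absorbance read at 515 nm. Reported as percent growth relative to no-drug control and time-zero cell number.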

OVCAR-4 = experiment: Growth inhibition of human OVCAR-4 cells at 10 uM incubated for 48 hrs by sulforhodamine B assay relative to control; method in brief: as §2
NCI/ADR-RES = experiment: Growth inhibition of human NCI/ADR-RES cells at 10 uM incubated for 48 hrs by sulforhodamine B assay relative to control; method in brief: as §2
NCI-H322M = experiment: Growth inhibition of human NCI-H322M cells at 10 uM incubated for 48 hrs by sulforhodamine B assay relative to control; method in brief: as §2
NCI-H460 = experiment: Growth inhibition of human NCI-H460 cells at 10 uM incubated for 48 hrs by sulforhodamine B assay relative to control; method in brief: as §2
U-251 = experiment: Growth inhibition of human U-251 cells at 10 uM incubated for 48 hrs by sulforhodamine B assay relative to control
Method in brief: (§3)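 NCI one-dose screen across a 59-line panel. Cells were grown in RPMI 1640 with 5% FBS and 2 mM L-glutamine, plated and pre-incubated 24 h, then exposed to drug for 48 h at 37 °C, 5% CO2. Adherent cells were fixed with cold TCA (10% final), stained with 0.4% SRB in 1% acetic acid and read at 515 nm. Result is percent growth relative to no-drug control and time-zero cell count.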

UACC-257 = experiment: Growth inhibition of human UACC-257 cells at 10 uM incubated for 48 hrs by sulforhodamine B assay relative to control; method in brief: as §3
SW-620 = experiment: Growth inhibition of human SW-620 cells at 10 uM incubated for 48 hrs by sulforhodamine B assay relative to control; method in brief: as §3
NCI-H226 = experiment: Growth inhibition of human NCI-H226 cells at 10 uM incubated for 48 hrs by sulforhodamine B assay relative to control; method in brief: as §2
SK-MEL-5 = experiment: Growth inhibition of human SK-MEL-5 cells at 10 uM incubated for 48 hrs by sulforhodamine B assay relative to control; method in brief: as §2
SN12C = experiment: Growth inhibition of human SN12C cells at 10 uM incubated for 48 hrs by sulforhodamine B assay relative to control; method in brief: as §2
BT-549 = experiment: Growth inhibition of human BT-549 cells at 10 uM incubated for 48 hrs by sulforhodamine B assay relative to control; method in brief: as §1
HOP-62 = experiment: Growth inhibition of human HOP-62 cells at 10 uM incubated for 48 hrs by sulforhodamine B assay relative to control; method in brief: as §1
Hs-578T = experiment: Growth inhibition of human HS-578T cells at 10 uM incubated for 48 hrs by sulforhodamine B assay relative to control; method in brief: as §1
MCF7 = experiment: Growth inhibition of human MCF7 cells at 10 uM incubated for 48 hrs by sulforhodamine B assay relative to control; method in brief: as §1
HL-60(TB) = experiment: Growth inhibition of human HL-60(TB) cells at 10 uM incubated for 48 hrs by sulforhodamine B assay relative to control
Method in brief: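 NCI-60 one-dose screen: same culture, 48 h drug exposure and SRB read-out. Reported as percent growth relative to no-drug control and to time-zero cell number; 0–100 means growth inhibition, below 0 means lethality.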

SNB-19 = experiment: Growth inhibition of human SNB-19 cells at 10 uM incubated for 48 hrs by sulforhodamine B assay relative to control; method in brief: as §2
SK-MEL-28 = experiment: Growth inhibition of human SK-MEL-28 cells at 10 uM incubated for 48 hrs by sulforhodamine B assay relative to control; method in brief: as §2
PC-3 = experiment: Growth inhibition of human PC-3 cells at 10 uM incubated for 48 hrs by sulforhodamine B assay relative to control; method in brief: as §2
COLO 205 = experiment: Growth inhibition of human COLO 205 cells at 10 uM incubated for 48 hrs by sulforhodamine B assay relative to control; method in brief: as §1
A498 = experiment: Growth inhibition of human A498 cells at 10 uM incubated for 48 hrs by sulforhodamine B assay relative to control; method in brief: as §3
NCI-H23 = experiment: Growth inhibition of human NCI-H23 cells at 10 uM incubated for 48 hrs by sulforhodamine B assay relative to control; method in brief: as §2
Malme-3M = experiment: Growth inhibition of human Malme-3M cells at 10 uM incubated for 48 hrs by sulforhodamine B assay relative to control; method in brief: as §2
HOP-92 = experiment: Growth inhibition of human HOP-92 cells at 10 uM incubated for 48 hrs by sulforhodamine B assay relative to control; method in brief: as §1
T47D = experiment: Growth inhibition of human T47D cells at 10 uM incubated for 48 hrs by sulforhodamine B assay relative to control; method in brief: as §3
MDA-MB-231 = experiment: Growth inhibition of human MDA-MB-231 cells at 10 uM incubated for 48 hrs by sulforhodamine B assay relative to control; method in brief: as §1
SK-MEL-2 = experiment: Growth inhibition of human SK-MEL-2 cells at 10 uM incubated for 48 hrs by sulforhodamine B assay relative to control; method in brief: as §2
KM12 = experiment: Growth inhibition of human KM12 cells at 10 uM incubated for 48 hrs by sulforhodamine B assay relative to control; method in brief: as §1
NCI-H522 = experiment: Growth inhibition of human NCI-H522 cells at 10 uM incubated for 48 hrs by sulforhodamine B assay relative to control; method in brief: as §2
IGROV-1 = experiment: Growth inhibition of human IGROV-1 cells at 10 uM incubated for 48 hrs by sulforhodamine B assay relative to control; method in brief: as §1
MOLT-4 = experiment: Growth inhibition of human MOLT-4 cells at 10 uM incubated for 48 hrs by sulforhodamine B assay relative to control; method in brief: as §2
MDA-MB-468 = experiment: Growth inhibition of human MDA-MB-468 cells at 10 uM incubated for 48 hrs by sulforhodamine B assay relative to control; method in brief: as §1
EKVX = experiment: Growth inhibition of human EKVX cells at 10 uM incubated for 48 hrs by sulforhodamine B assay relative to control; method in brief: as §1
SF-539 = experiment: Growth inhibition of human SF-539 cells at 10 uM incubated for 48 hrs by sulforhodamine B assay relative to control; method in brief: as §2

| SMILES | inhibition of growth at 10 µM (MDA-MB-435) | inhibition of growth at 10 µM (SF-268) | inhibition of growth at 10 µM (OVCAR-4) | inhibition of growth at 10 µM (NCI/ADR-RES) | inhibition of growth at 10 µM (NCI-H322M) | inhibition of growth at 10 µM (NCI-H460) | inhibition of growth at 10 µM (U-251) | inhibition of growth at 10 µM (UACC-257) | inhibition of growth at 10 µM (SW-620) | inhibition of growth at 10 µM (NCI-H226) | inhibition of growth at 10 µM (SK-MEL-5) | inhibition of growth at 10 µM (SN12C) | inhibition of growth at 10 µM (BT-549) | inhibition of growth at 10 µM (HOP-62) | inhibition of growth at 10 µM (Hs-578T) | inhibition of growth at 10 µM (MCF7) | inhibition of growth at 10 µM (HL-60(TB)) | inhibition of growth at 10 µM (SNB-19) | inhibition of growth at 10 µM (SK-MEL-28) | inhibition of growth at 10 µM (PC-3) | other results |
| --- | --- | --- | --- | --- | --- | --- | --- | --- | --- | --- | --- | --- | --- | --- | --- | --- | --- | --- | --- | --- | --- |
| COc1cc2nc(-c3ccc(Cl)cc3)cc(OCCCN3CCC(O)CC3)c2cc1OC | 62% | 62% | 62% | 62% | 62% | 62% | 62% | 62% | 62% | 62% | 62% | 62% | 62% | 62% | 62% | 62% | 62% | 62% | 62% | 62% | inhibition of growth at 10 µM (COLO 205): 62%; inhibition of growth at 10 µM (A498): 62%; inhibition of growth at 10 µM (NCI-H23): 62%; inhibition of growth at 10 µM (Malme-3M): 62%; inhibition of growth at 10 µM (HOP-92): 62%; inhibition of growth at 10 µM (T47D): 62%; inhibition of growth at 10 µM (MDA-MB-231): 62%; inhibition of growth at 10 µM (SK-MEL-2): 62%; inhibition of growth at 10 µM (KM12): 62%; inhibition of growth at 10 µM (NCI-H522): 62%; inhibition of growth at 10 µM (IGROV-1): 62%; inhibition of growth at 10 µM (MOLT-4): 62%; inhibition of growth at 10 µM (MDA-MB-468): 62%; inhibition of growth at 10 µM (EKVX): 62%; inhibition of growth at 10 µM (SF-539): 62% |
| COc1cc2nc(-c3ccc(Cl)cc3)cc(OCCN3CCCC3)c2cc1OC | 3% | 3% | 3% | 3% | 3% | 3% | 3% | 3% | 3% | 3% | 3% | 3% | 3% | 3% | 3% | 3% | 3% | 3% | 3% | 3% | inhibition of growth at 10 µM (COLO 205): 3%; inhibition of growth at 10 µM (A498): 3%; inhibition of growth at 10 µM (NCI-H23): 3%; inhibition of growth at 10 µM (Malme-3M): 3%; inhibition of growth at 10 µM (HOP-92): 3%; inhibition of growth at 10 µM (T47D): 3%; inhibition of growth at 10 µM (MDA-MB-231): 3%; inhibition of growth at 10 µM (SK-MEL-2): 3%; inhibition of growth at 10 µM (KM12): 3%; inhibition of growth at 10 µM (NCI-H522): 3%; inhibition of growth at 10 µM (IGROV-1): 3%; inhibition of growth at 10 µM (MOLT-4): 3%; inhibition of growth at 10 µM (MDA-MB-468): 3%; inhibition of growth at 10 µM (EKVX): 3%; inhibition of growth at 10 µM (SF-539): 3% |
| COc1cc2nc(-c3ccc(Cl)cc3)cc(OCCN3CCOCC3)c2cc1OC | 3% | 3% | 3% | 3% | 3% | 3% | 3% | 3% | 3% | 3% | 3% | 3% | 3% | 3% | 3% | 3% | 3% | 3% | 3% | 3% | inhibition of growth at 10 µM (COLO 205): 3%; inhibition of growth at 10 µM (A498): 3%; inhibition of growth at 10 µM (NCI-H23): 3%; inhibition of growth at 10 µM (Malme-3M): 3%; inhibition of growth at 10 µM (HOP-92): 3%; inhibition of growth at 10 µM (T47D): 3%; inhibition of growth at 10 µM (MDA-MB-231): 3%; inhibition of growth at 10 µM (SK-MEL-2): 3%; inhibition of growth at 10 µM (KM12): 3%; inhibition of growth at 10 µM (NCI-H522): 3%; inhibition of growth at 10 µM (IGROV-1): 3%; inhibition of growth at 10 µM (MOLT-4): 3%; inhibition of growth at 10 µM (MDA-MB-468): 3%; inhibition of growth at 10 µM (EKVX): 3%; inhibition of growth at 10 µM (SF-539): 3% |
| COc1cc2nc(-c3ccc(Cl)cc3)cc(OCCCN3CCCCC3)c2cc1OC | 62% | 62% | 62% | 62% | 62% | 62% | 62% | 62% | 62% | 62% | 62% | 62% | 62% | 62% | 62% | 62% | 62% | 62% | 62% | 62% | inhibition of growth at 10 µM (COLO 205): 62%; inhibition of growth at 10 µM (A498): 62%; inhibition of growth at 10 µM (NCI-H23): 62%; inhibition of growth at 10 µM (Malme-3M): 62%; inhibition of growth at 10 µM (HOP-92): 62%; inhibition of growth at 10 µM (T47D): 62%; inhibition of growth at 10 µM (MDA-MB-231): 62%; inhibition of growth at 10 µM (SK-MEL-2): 62%; inhibition of growth at 10 µM (KM12): 62%; inhibition of growth at 10 µM (NCI-H522): 62%; inhibition of growth at 10 µM (IGROV-1): 62%; inhibition of growth at 10 µM (MOLT-4): 62%; inhibition of growth at 10 µM (MDA-MB-468): 62%; inhibition of growth at 10 µM (EKVX): 62%; inhibition of growth at 10 µM (SF-539): 62% |
